The sample as a whole holds a higher share of hits than the screen did.
RORA inh: RORA (human) inhibition; 65,000 tested, 0.43% active; inhibition, % at 10 µM; CHO-K1 Gal4-RORA LBD luciferase reporter, luminescence; AID 561;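 active means inhibition above the mean of all tested compounds plus 3 SD, cut at about 52% in these data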
Target sequence (P35398 whole entry, looked up, the tested form may be a part): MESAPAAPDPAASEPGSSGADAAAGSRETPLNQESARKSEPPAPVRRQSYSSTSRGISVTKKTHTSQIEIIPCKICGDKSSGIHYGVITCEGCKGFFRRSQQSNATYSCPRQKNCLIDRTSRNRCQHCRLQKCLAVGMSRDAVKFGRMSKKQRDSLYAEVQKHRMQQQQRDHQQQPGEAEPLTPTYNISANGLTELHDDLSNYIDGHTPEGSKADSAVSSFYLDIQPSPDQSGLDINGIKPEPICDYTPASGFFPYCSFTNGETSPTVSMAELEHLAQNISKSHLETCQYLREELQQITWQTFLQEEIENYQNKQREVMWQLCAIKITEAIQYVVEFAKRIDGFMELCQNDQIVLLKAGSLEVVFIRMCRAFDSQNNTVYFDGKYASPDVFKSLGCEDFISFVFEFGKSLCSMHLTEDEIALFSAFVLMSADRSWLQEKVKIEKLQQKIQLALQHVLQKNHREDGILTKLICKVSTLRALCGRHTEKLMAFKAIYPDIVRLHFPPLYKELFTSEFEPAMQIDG
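Test system: CHO-K1 cells with Gal4-hRORA LBD fusion and pG5-luc reporter / Compound: single concentration per compound, 10 µM final / Schedule: 20 h compound treatment, 37 °C / Signal: luminescence from basal luciferase reporter expression / Read-out: % inhibition / Control set: mock-transfected cells as 100%, +RORA DMSO cells as 0% / Replicates: tested once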
Numbers stand for hits; 0 = inactive.

SMILES	RORA inh
CCOC(=O)N1CCC(=C2c3ccc(Cl)cc3CCc3cccnc32)CC1	0
CCNc1nc(N)nc(Oc2ccc(C(=O)OC)cc2)n1	0
O=C(NCC1CCCO1)c1ccc2nc(N3CCCCC3)sc2c1 (stereo unspecified)	0
c1ccc2c(c1)ncn2CCC1CCCCC1	0
c1ccc(CC2CCN(Cc3nc(-c4ccccc4)no3)CC2)cc1	0
COc1ccc(N2CCN(CCCNC(=O)CC3Oc4ccc(C)cc4NC3=O)CC2)cc1 (stereo unspecified)	0
Cc1ccc(-c2nnc(Nc3ccccc3)o2)cc1	61
CCc1ccc(NC(=O)CSc2nnc(Cc3cccn3C)n2-c2ccc(F)cc2)cc1	0
CCC(=O)Nc1c(OC(=O)CC)ccc2c(C)cc(=O)oc12	0
CC1CCN(S(=O)(=O)c2cccc(C(N)=O)c2)CC1	0
CCCc1ccc(-c2ccc(F)c(N)c2)nc1	69.1
COc1ccc(NS(=O)(=O)c2cc(C(=O)O)ccc2C)cc1	0
O=c1c2c3c(sc2nc2sc(C4CC4)nn12)CCCC3	0
CS(=O)(=O)N(CC(=O)O)c1cc(Cl)cc(Cl)c1	0
CCOC(=O)c1c(C)nc(-c2ccccc2)nc1N	0
CSC1=C(C#N)C(C)CC(=O)N1 (stereo unspecified)	0
CCc1ccc(-c2cn3nc(C)c(C)nc3n2)cc1	86
O=C(Nc1nnc(C23CC4CC(CC(C4)C2)C3)s1)c1ccco1	0
CCc1ccc(S(=O)(=O)NCc2csc(C)n2)s1	0
CCN(C1CCCCC1)S(=O)(=O)c1ccc(S(=O)(=O)NCc2ccncc2)cc1	69
CCOc1ccccc1C(=O)Nc1ccc(-c2nnc(-c3ccc(C)cc3)o2)cc1	0
COc1ccc(C(O)P(=O)(O)CCc2ccccc2)cc1 (stereo unspecified)	0
COCC(C)NC(=O)CCS(=O)(=O)c1nc(-c2ccc(OC)cc2)cc(C(F)(F)F)n1 (stereo unspecified)	0
O=c1c2ccccc2nc2sc3ccccc3n12	0
O=C1C2C3C=CC(C3)C2C(=O)N1c1ccc(-c2nc3ccccc3o2)cc1 (stereo unspecified)	0
SMILES	RORA inh
COc1ccc(CCNC(=O)C2CCCN(S(C)(=O)=O)C2)cc1OC (stereo unspecified)	0
COc1ccc(-c2nnc(SCC(=O)Nc3ncc(C)s3)n2-c2ccccc2)cc1OC	0
Cc1ccc2c(=O)c(CN(C)C3CCN(C)CC3)c(C)[nH]c2c1C	0
COc1ccccc1-c1nnc(SCC(=O)Nc2nc(-c3ccccc3)cs2)n1C	0
c1ccc2c(c1)CCN(c1ncnc3c1[nH]c1ccccc13)C2	89
CN1CCN(c2ncnc3c2cnn3-c2ccc(Cl)cc2)CC1	0
CCCN1Cc2cccc(C(=O)NCc3cccs3)c2C1=O	0
Cc1nnc(SCC(=O)NCCc2ccccc2)[nH]c1=O	0
O=C(COc1ccc(Cl)cc1)NCc1nnc(SCC(=O)NCCc2ccccc2)o1	0
O=C(Nc1ncnc2sc3c(c12)CCC3)c1ccco1	0
Cn1c(SCc2ccccc2Cl)nnc1-c1cnccn1	0
O=C(NCc1ccc2c(c1)OCO2)C1CC(=O)N(c2ccc(O)cc2)C1 (stereo unspecified)	0
CC(=O)Nc1c(C(=O)N2CCN(c3ncccn3)CC2)cnn1-c1ccccc1Cl	0
Cc1cc(NC(=O)COc2cccc3cccnc23)no1	0
CCOC(=O)c1cnn(-c2ccccn2)c1N	0
CCCOc1ccc(S(=O)(=O)n2cc(Br)c(=O)[nH]c2=O)cc1	0
CC(NC(=O)COc1cc(=O)n(C)c2ccccc12)c1ccc2c(c1)OCCO2 (stereo unspecified)	0
CC(C)c1ccc(NC(=O)CSc2nc3c(c(=O)[nH]2)CCC3)cc1	0
NC(=O)C1CCN(C(=O)CSCc2ccccc2Cl)CC1	0
CCOc1ccc(-c2cc(CCCC(=O)NCCc3ccc(OC)c(OC)c3OC)no2)cc1	57
COCCn1cc(C(=O)NCCCN2CCC(C)CC2)c2c3ccccc3n(C)c2c1=O	0
COc1ccc(C)cc1-n1nnnc1SCc1nc2ccccc2s1	0
Cc1ccc(-n2ncc3c(NCc4ccccc4)ncnc32)cc1	0
COc1ccc(NC(=O)c2cc(-c3ccc(C)o3)nc3ccccc23)cc1OC	0
COc1ccc(Oc2ccc(S(=O)(=O)N3CCCCC3)cc2S(=O)(=O)N2CCCCC2)cc1	0
SMILES	RORA inh
Cc1ccc(-c2cnc(NC(=O)CCC(=O)N3CCCCC3)n2C)cc1	77
O=C(COc1ccccc1)Nc1nc2ccccc2[nH]1	0
O=C(NC1CCCc2ccccc21)C1CCN(c2c(N3CCCC3)c(=O)c2=O)CC1 (stereo unspecified)	0
O=C(CN1CCC(n2nnc3ccccc32)CC1)NCc1cccs1	0
CCc1ccc(NC2=NC(C(=O)NC3CCCCC3)CC(=O)N2)cc1 (stereo unspecified)	0
COC(=O)CSc1nnc2c(C)cc3cc4c(cc3n12)OCCO4	0
CCCCN(CCCC)S(=O)(=O)c1ccc(C(=O)Nc2nnc(CSC)o2)cc1	61
Cc1oc2cc(O)cc(O)c2c(=O)c1-c1ccc2c(c1)OCCCO2	0
O=C(O)c1cccc(COc2ccc(CO)cc2Cl)c1	93.8
Clc1ncn(C23CC4CC(CC(C4)C2)C3)n1	0
O=C(CSc1nnnn1-c1ccccc1)Nc1nsc(-c2ccc(Cl)cc2)n1	71
O=S1(=O)C=C(Sc2nnc(-c3ccccc3)o2)c2ccccc21	80.2
O=C(NC(Cc1ccccc1)c1nc2ccccc2[nH]1)C1CC(=O)N(c2ccc3c(c2)OCCO3)C1 (stereo unspecified)	0
c1ccc(Oc2ccc(-n3cnnn3)cc2)cc1	0
CCCN1/C(=C(/C#N)C2=NS(=O)(=O)c3ccccc32)N(C)c2ccccc21	0
CCC(=O)NCCCCNC(=O)CC	0
COc1ccc(C(=O)Nc2cc(C)on2)cc1	0
O=C1c2ccccc2S(=O)(=O)N1Cc1nc2ccccc2s1	53.7
O=C(/C=C/Nc1ccc(F)c(Cl)c1)c1ccco1	0
Cc1cc(C(=O)Nc2cccc(C(=O)O)c2)oc1C	74
CC1CCCN(c2ncnc3c2cnn3-c2ccc(Cl)cc2)C1 (stereo unspecified)	84
O=C(Nc1ccc2c(c1)OCO2)C1CCCCN1S(=O)(=O)c1ccc(F)cc1 (stereo unspecified)	0
CCNc1nc(-c2ccc(Cl)cc2)cs1	0
Cc1ccnc(N2CCN(c3c4c(c(C#N)c5nc6ccccc6n35)CCC4)CC2)c1	0
N#C/C(C(=O)c1ccccc1)=C1/SC=C(N)N1c1ccccc1	0
SMILES	RORA inh
CCCCC(=O)Nc1ccc(NC(=O)c2cc(OC)c(OC)c(OC)c2)cn1	0
CCOc1ccccc1/C=c1\sc2ncnn2c1=O	0
O=C(O)CCCCCN1C(=O)CSC1=S	59
Clc1ccc(-n2ncc3c(NCC4CCCO4)ncnc32)cc1 (stereo unspecified)	0
CC1(C)CC(=O)C(C=NCCN2CCN(CCCCS(=O)(=O)O)CC2)=C(O)C1	0
CCCCOc1ccccc1NC(=O)CSc1nnnn1C(C)(C)C	0
CCCCOc1ncnc2c1[nH]c1ccc(F)cc12	70.4
CN(CC(=O)NCc1ccco1)S(=O)(=O)c1ccc2c(c1)n(C)c(=O)c(=O)n2C	0
COc1ccc(OCCCSc2ncccn2)cc1	0
CC(Sc1ccc2ccccc2n1)C(=O)O (stereo unspecified)	0

Source: PubChem
